Where a SMILES comes first, the peptide text is derived from it.
Each compound was assayed against Integrin alpha-IIb/beta-3 (Homo sapiens, UniProt P08514+P05106) (assay: Inhibition of platelet aggregation (PRP)).
Integrin alpha-IIb/beta-3, sequence (P05106 27-788 limits assumed): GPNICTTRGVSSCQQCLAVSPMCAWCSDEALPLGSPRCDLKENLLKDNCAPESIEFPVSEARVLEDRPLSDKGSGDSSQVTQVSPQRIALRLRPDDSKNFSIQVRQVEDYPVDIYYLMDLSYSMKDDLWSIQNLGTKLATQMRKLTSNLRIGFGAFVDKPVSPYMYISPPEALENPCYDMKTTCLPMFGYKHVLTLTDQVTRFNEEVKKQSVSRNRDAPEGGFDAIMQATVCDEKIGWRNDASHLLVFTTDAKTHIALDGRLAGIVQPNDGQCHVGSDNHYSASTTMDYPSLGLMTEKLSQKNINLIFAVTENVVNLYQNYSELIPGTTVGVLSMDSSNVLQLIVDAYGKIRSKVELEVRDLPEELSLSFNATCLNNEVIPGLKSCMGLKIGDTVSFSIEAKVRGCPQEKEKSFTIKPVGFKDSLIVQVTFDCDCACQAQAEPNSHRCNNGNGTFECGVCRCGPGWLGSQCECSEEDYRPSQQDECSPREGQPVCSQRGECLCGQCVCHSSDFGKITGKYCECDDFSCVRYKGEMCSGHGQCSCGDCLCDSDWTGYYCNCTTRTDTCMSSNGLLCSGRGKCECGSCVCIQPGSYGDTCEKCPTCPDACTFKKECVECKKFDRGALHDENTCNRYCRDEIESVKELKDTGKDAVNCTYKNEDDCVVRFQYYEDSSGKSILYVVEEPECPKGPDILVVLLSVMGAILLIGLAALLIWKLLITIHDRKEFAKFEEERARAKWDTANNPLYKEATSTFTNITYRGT
Integrin alpha-IIb/beta-3, sequence (P08514 32-887 limits assumed): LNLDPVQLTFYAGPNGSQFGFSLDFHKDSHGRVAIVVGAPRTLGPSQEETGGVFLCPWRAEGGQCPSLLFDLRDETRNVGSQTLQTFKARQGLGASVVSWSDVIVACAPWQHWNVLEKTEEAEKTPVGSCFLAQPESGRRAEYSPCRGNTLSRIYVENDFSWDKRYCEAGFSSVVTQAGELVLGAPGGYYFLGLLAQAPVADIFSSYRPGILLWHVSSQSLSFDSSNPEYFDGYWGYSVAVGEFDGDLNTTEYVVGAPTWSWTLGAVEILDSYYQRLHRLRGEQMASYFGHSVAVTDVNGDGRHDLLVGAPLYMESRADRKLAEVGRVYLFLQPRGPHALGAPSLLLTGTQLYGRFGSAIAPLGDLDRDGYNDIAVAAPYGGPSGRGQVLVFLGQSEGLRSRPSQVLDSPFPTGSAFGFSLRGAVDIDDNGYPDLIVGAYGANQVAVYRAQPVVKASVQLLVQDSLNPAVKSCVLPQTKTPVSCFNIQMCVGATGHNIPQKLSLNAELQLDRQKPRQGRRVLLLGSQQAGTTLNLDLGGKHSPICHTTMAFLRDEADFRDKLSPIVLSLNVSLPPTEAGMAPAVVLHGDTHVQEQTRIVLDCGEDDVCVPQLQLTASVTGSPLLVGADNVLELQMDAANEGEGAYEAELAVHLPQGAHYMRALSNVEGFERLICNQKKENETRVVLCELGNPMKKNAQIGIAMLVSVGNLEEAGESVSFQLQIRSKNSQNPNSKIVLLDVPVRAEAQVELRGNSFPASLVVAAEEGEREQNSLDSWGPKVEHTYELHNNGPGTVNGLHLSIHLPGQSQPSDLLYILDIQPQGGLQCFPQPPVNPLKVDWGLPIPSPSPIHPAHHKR
Integrin alpha-IIb/beta-3, sequence (P08514 891-1039 limits assumed): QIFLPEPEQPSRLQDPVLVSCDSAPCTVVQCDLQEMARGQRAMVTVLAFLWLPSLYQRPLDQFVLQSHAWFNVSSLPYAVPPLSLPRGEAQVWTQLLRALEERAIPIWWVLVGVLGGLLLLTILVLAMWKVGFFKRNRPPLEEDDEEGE
How it was run: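 Aggregation of platelets in platelet-rich plasma was induced with ADP, and inhibition of this aggregation was measured.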
In the case of N=C(N)NCCCCCCCC(=O)N[C@@H](CC(=O)O)C(=O)NCCc1ccccc1, the IC50 is reported as 60 µM. In the case of N=C(N)NCCCCCCCC(=O)N[C@@H](CC(=O)O)C(=O)N[C@@H](Cc1ccccc1)c1nnn[nH]1, the IC50 is reported as 4 µM. NC(N)=NCCC[C@H](N)C(=O)NCC(=O)N[C@@H](CC(=O)O)C(=O)N[C@@H](Cc1ccccc1)C(=O)O (H-RGDF-OH) showed an IC50 of 40 µM. N=C(N)NCCCCCCCC(=O)N[C@@H](CC(=O)O)C(=O)N[C@@H](Cc1ccccc1)C(=O)O [N-(1-Carboxy-2-phenyl-ethyl)-3-[8-(diaminomethyl-amino)-octanoylamino]-succinamic acid] was tested, and the IC50 was 1.6 µM.

Reference: BindingDB's records for doi:10.1021/jm00104a019 (Searle Research & Development, 1993)
